As usually defined, the inhibition is the relative decrease from the control value, in per cent.

Here are results for seven compounds from PubChem BioAssay.

Assay [1] is described as follows: inhibitors of TNFa-induced NFkB p65 translocation, primary screen, imaging, HUVEC, MLSMR starter and 10KST1 sets (AID 438;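 active means inhibition above 20% together with a positive visual image hit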;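 further: compound added about 3h40 before a 20 min TNFalpha stimulation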;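 on inhibition: signal is the nuclear over cytoplasmic p65 intensity ratio per well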). To be noted: HUVEC TNFa-induced p65 nuclear translocation; cell count: measured here: nuclei count (cytotoxicity indicator), at 2.08 µM; inhibition: at 2 µM, stronger effect = higher value, 0% TNFa-plus-vehicle, 100% no-TNFa wells.
The nature of assay [2]: endothelial E-selectin expression blockers – imaging, HUVEC, immunofluorescence, MLSMR starter and 10KST1 sets, primary screen (AID 487;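 active means visually confirmed hit in the image check and inhibition above 20%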;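 on inhibition: signal is fraction of cell area covered by stained E-selectin grains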;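 on nuclei count: 100% = median nuclei count of all wells on the same plate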). As to conditions: HUVEC TNFalpha-induced E-selectin immunofluorescence imaging, at 2 µM; inhibition: stronger effect = higher value; nuclei count: measured here: cell number, toxicity.
Assay [3] in a line: Primary imaging screen for DUSP6 inhibitors that restore phospho-Erk in transfected HeLa cells, chemical complementation (AID 609).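 On inhibition: phospho-Erk level distribution per well compared with pooled transfected vehicle control wells.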 As to conditions: HeLa MKP-3 transfected, phospho-Erk imaging KS statistic, at 10 µM, cells stimulated with TPA for 15 min.
In assay [4] the target is Dual specificity protein phosphatase 6 (Homo sapiens) (UniProt Q16828). Described as above. As to conditions: HeLa MKP-3 transfected, phospho-Erk imaging KS statistic; at 10 µM; stronger effect = higher value; cells stimulated with TPA for 15 min.
For assay [5], the target named is Voltage-gated potassium channel subunit beta-2 (Rattus norvegicus) (UniProt P62483). Description: inhibitors of rat Kvbeta2 reductase activity – biochemical, NADPH fluorescence, primary screen (AID 622;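 active means fluorescence slope higher than the sample average by over 3 SD, cut at about -0.22 in these data, passing the limit was not always enough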;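 further: slope of raw intensity against log time taken from 70 to 1610 s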). As to conditions: recombinant KvBeta, 4-cyanobenzaldehyde reduction, at 10 µM, stronger effect = higher value.
Assay [6] shares this target. In words: enhancers of rat Kvbeta2 NADPH turnover – biochemical, NADPH fluorescence, primary screen (AID 623;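 active means NADPH fluorescence slope more negative than the mean of all samples by about 3 SD, 99.7% confidence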;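 further: fluorescence intensity change per second fitted from 20 to 320 s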). As to conditions: Recombinant KvBeta, NADPH fluorescence decrease slope, 10 min; at 10 µM; stronger effect = lower value.
In assay [7] the target is Muscarinic acetylcholine receptor M4 (Homo sapiens) (UniProt P08173). In words: M4-linked GIRK flux change, two-sided – cell-based, HEK293 M4/GIRK, thallium flux, BTC-AM, M4 allosteric agonist project, primary screen (AID 625;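 active means fluorescence slope after compound addition differing from the mean of all tested samples at 99.7% confidence, mostly higher but some lower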;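 further: thallium influx through GIRK channels coupled to M4 in HEK293 cells with BTC-AM dye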). To be noted: at 10 µM, actives lie on both sides. In short, it runs like this: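 Material: M4/GIRK1/GIRK2 stable HEK293 cell line. Medium: pH 7.3 thallium assay buffer. Dosing: single compound concentration, 10 µM final. Schedule: 1 h dye loading, 2 min kinetic read. Measured by: kinetic fluorescence with BTC-AM dye. Read-out: post-addition slope, 15–24 s, of baseline-normalized fluorescence. Benchmarks: carbachol and DMSO controls.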

A short description of assay [8]: inhibitors of larval lipid processing in zebrafish, primary screen, whole organism, PED6 fluorescence, gall bladder and intestine (AID 686;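 active means a full or partial loss of lipid-probe fluorescence in the fish gall bladder, intestine or both, judged by eye; inactive means no fluorescence loss, or compound toxic to the fish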;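 further: larvae 5 to 7 days old with five fish per well; signal comes from phospholipase A2 cleavage of quenched PED6 carried via bile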). To be noted: Zebrafish larvae PED6 lipid processing, fluorescence scoring; screened at 20 µM (by protocol). In a few lines: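 System: live zebrafish larvae aged 5-7 days, whole organism; measure: graded gall bladder and intestinal fluorescence inhibition per well; incubation: overnight exposure; reagent: ingested quenched lipid PED6 at 100 nM; signal: By-eye fluorescence microscopy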

A short description of assay [9]: loss of swimming-algae plug formation – whole organism, Chlamydomonas reinhardtii, WT vs cilia-less mutant, absorbance, 96-well, primary screen (AID 463189;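 active means inhibition at or above 50% relative to wild type and mutant plate controls; inactive means inhibition below 50%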;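 further: 0% = wild type cc124 cells in DMSO and 100% = ciliumless bld1 mutant cells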). To be noted: Chlamydomonas reinhardtii gravitaxis, OD600 absorbance, 2 days; at 10 µM; stronger effect = higher value.
Where [10] appears, read: measured here: cell density z-score.
Where [11] appears, read: measured here: nuclear c-Myc green intensity z-score.
[12] abbreviates: measured here: nuclear pErk red intensity z-score, stronger effect = higher value.

The structures appear in SMILES notation. Active and inactive are the calls of the source.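 How the source made its calls, unless noted: active means compounds giving at least 50% inhibition in the cell-based MKP-3 phosphatase rescue imaging test; inactive means the rest.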

Muscarinic acetylcholine receptor M4 (Homo sapiens), sequence (P08173 whole entry, looked up): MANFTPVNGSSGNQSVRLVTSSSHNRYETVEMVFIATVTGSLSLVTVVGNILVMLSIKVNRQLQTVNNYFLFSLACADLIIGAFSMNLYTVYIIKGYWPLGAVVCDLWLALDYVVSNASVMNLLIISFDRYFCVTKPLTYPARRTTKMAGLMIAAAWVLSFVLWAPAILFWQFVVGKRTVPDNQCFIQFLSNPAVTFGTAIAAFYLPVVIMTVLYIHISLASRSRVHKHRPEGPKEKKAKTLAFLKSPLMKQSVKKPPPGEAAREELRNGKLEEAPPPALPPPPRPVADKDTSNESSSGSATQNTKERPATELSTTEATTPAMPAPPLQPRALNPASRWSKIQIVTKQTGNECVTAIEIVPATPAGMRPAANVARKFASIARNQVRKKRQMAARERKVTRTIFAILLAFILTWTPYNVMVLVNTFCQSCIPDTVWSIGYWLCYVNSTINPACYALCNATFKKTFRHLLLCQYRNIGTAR
Dual specificity protein phosphatase 6 (Homo sapiens), sequence (Q16828 whole entry, looked up): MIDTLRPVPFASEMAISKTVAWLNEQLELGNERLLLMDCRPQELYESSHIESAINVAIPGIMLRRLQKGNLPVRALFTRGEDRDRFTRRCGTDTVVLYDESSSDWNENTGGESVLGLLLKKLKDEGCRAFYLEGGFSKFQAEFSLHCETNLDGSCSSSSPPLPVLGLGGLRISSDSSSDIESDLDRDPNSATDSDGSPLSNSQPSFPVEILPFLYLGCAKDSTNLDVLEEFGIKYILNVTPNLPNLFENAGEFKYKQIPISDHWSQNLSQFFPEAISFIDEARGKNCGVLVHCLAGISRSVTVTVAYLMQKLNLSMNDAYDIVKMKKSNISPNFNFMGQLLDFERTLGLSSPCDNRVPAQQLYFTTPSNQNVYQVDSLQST
Voltage-gated potassium channel subunit beta-2 (Rattus norvegicus), sequence (P62483 whole entry, looked up): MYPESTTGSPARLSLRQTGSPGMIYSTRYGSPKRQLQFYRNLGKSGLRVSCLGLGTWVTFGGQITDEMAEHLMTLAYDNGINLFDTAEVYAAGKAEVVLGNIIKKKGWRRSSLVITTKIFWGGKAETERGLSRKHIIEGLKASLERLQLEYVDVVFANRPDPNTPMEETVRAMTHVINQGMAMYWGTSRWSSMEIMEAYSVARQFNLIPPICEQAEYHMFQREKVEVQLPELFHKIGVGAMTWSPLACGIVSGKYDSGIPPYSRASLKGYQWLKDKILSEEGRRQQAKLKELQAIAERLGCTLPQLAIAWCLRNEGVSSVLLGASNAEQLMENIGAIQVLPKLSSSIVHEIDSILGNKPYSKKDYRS

As for `CCCCOc1ccccc1C(=O)NCCCCCC(=O)O`, the cell count in assay [1] turned out to be 375. Moreover, the inhibition in assay [1] was -2.6% (inactive); in [2], -80.5% (inactive); in assay [4], -0.584% (inactive); in assay [9], 19.6% (inactive). Further, the nuclei count in [2] was 150%. In addition, the values for the z-score in [3] (setting [10]), in [3] (setting [11]) and in [3] (setting [12]) were 1.24, -0.608 and 1.41, respectively. Further, the fluorescence slope in assay [5] was -0.462 (inactive); in [7] it was 0.00571 (inactive). Also, the NADPH fluorescence slope in assay [6] is -0.000119 (inactive). Moreover, in assay [8], the result was inactive.

`CCCCCOc1ccccc1C(=O)NCCCC(=O)O`: the cell count in [1] stood at 352. In addition, the inhibition in assay [1] is -4.8% (inactive); in [2] it was -57.4% (inactive); in [4] it was 19.4% (inactive); in assay [9], 32.4% (inactive). In assay [2], this compound gave a nuclei count of 116%. Also, the results for the z-score in assay [3] (setting [10]), in assay [3] (setting [11]) and in assay [3] (setting [12]) were 0.366, -0.837 and 0.123, respectively. For the same compound, the fluorescence slope in assay [5] is -0.463 (inactive); in [7], 0.00541 (inactive). Besides, the NADPH fluorescence slope in assay [6] is -0.000126 (inactive). Further, the result in assay [8] was inactive.

For `CC(C)CNc1nc2c(c(=O)n(C)c(=O)n2C)n1Cc1cccc(Br)c1`, the cell count in [1] was determined as 696. The inhibition is 0.6% (inactive) in assay [1], -160% (inactive) in [2], 7.93% (inactive) in assay [4] and 13.3% (inactive) in assay [9]. Moreover, the nuclei count in assay [2] worked out at 174%. The figures for the z-score in [3] (setting [10]), in assay [3] (setting [11]) and in assay [3] (setting [12]) were 0.789, -0.339 and -0.433, respectively. Besides, the fluorescence slope in assay [5] was -0.498 (inactive); in [7], 0.00519 (inactive). Besides, the NADPH fluorescence slope in assay [6] is -3.9e-05 (inactive). Moreover, in [8], the call was inactive.

Consider `Cc1cccc(C)c1OCC(=O)Nc1cccc(-c2nnc(-c3ccccc3)o2)c1`, for which, in assay [1], the cell count was 634. The inhibition in assay [1] is -2.9% (inactive); in assay [2], 27.8% (inactive); in [4], -9.53% (inactive); in assay [9], -17.1% (inactive). In [2], the nuclei count turned out to be 82.9%. The z-score in [3] (setting [10]) is -2.16; in [3] (setting [11]) it was 1.5; in assay [3] (setting [12]), 0.715. Also, the fluorescence slope in assay [5] is -0.492 (inactive); in assay [7], 0.00887 (inactive). Moreover, the NADPH fluorescence slope in [6] was -4.2e-05 (inactive). Besides, in assay [8], the outcome was inactive.

Take `COc1ccccc1-n1c(N)c(C(=O)NCC2CCCO2)c2nc3ccccc3nc21` (stereo unspecified): the cell count in assay [1] amounted to 630. Further, the inhibition in assay [1] was -11.8% (inactive); in assay [2], -49.3% (inactive); in [4], 14.7% (inactive); in [9], 19.9% (inactive). The compound further returned a nuclei count in assay [2] of 160%. The values for the z-score in [3] (setting [10]), in [3] (setting [11]) and in assay [3] (setting [12]) were 1.5, -1.96 and 0.209, respectively. The fluorescence slope in assay [5] was -0.0437 (inactive); in [7], 0.00576 (inactive). Besides, in assay [6], the NADPH fluorescence slope was 2e-05 (inactive). Further, the compound was classed as inactive in assay [8].

On to `COc1cccc(C2CC(c3ccccc3Cl)n3nc(N)nc3N2)c1` (stereo unspecified), for which the cell count in [1] came to 399. The inhibition in assay [1] is -1.4% (inactive); in [2], -136% (inactive); in assay [4], 24.4% (inactive); in assay [9], 29.4% (inactive). For the same compound, the nuclei count in assay [2] worked out at 131%. Besides, the results for the z-score in assay [3] (setting [10]), in assay [3] (setting [11]) and in [3] (setting [12]) were 0.0849, 1.44 and -0.355, respectively. Also, the fluorescence slope in assay [5] was -0.464 (inactive); in assay [7], 0.00588 (inactive). Also, the NADPH fluorescence slope in assay [6] was -7.1e-05 (inactive). The outcome in assay [8] was inactive.

For `CCCC(=O)Nc1nn(CCC)c2nc3ccccc3cc12`, the cell count in assay [1] is 632. Besides, the inhibition in [1] was -8.1% (inactive); in assay [2] it was 7.7% (inactive); in assay [4], 2.71% (inactive); in [9], 6.78% (inactive). The compound further gave a nuclei count in assay [2] of 142%. In addition, the z-score is -0.342 in assay [3] (setting [10]), -1.58 in assay [3] (setting [11]) and 0.919 in [3] (setting [12]). The fluorescence slope is -0.481 (inactive) in [5] and 0.00673 (inactive) in [7]. In addition, the NADPH fluorescence slope in assay [6] is -6.7e-05 (inactive). Also, the call in assay [8] was inactive.
